# Test results reported in ChEMBL document CHEMBL3112493, “Synthesis of 2,6-disubstituted benzylamine derivatives as reversible selective inhibitors of copper amine oxidases” (Bioorg Med Chem, 2014).
# Activity calls are given as the source filed them. The calls are words filed in the database; no cut-off is given here.
# How the values were obtained:
# [1] = molecular target: T1, Protein-lysine 6-oxidase (Sus scrofa, UniProt P45845); experiment: Inhibition of porcine aorta lysyl oxidase preincubated for 30 mins followed by substrate addition
# T1 sequence (P45845 whole entry): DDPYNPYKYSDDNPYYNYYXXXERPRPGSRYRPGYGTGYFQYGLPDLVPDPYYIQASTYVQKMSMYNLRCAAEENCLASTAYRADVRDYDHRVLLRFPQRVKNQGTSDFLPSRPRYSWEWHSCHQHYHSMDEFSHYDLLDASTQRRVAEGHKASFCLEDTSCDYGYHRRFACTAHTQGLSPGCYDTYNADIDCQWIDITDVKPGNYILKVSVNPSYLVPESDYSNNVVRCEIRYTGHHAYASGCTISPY
# In short: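 Porcine aorta lysyl oxidase, prepared in-house. Enzyme was preincubated with inhibitor at 6 concentrations for 30 min at 30 °C. Saturating tritiated protein-bound lysine substrate was then added and activity was measured radiochemically. In some cases H2O2 production was followed instead, by the 4-aminoantipyrine method.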
# [2] = molecular target: T2, Amine oxidase [flavin-containing] B (Rattus norvegicus, UniProt P19643); experiment: Inhibition of rat liver MAO-B using 2-phenyl[1-14C]-ethylamine/[7-14C]-benzylamine as substrate preincubated for 30 mins followed by substrate addition
# T2 sequence (P19643 whole entry): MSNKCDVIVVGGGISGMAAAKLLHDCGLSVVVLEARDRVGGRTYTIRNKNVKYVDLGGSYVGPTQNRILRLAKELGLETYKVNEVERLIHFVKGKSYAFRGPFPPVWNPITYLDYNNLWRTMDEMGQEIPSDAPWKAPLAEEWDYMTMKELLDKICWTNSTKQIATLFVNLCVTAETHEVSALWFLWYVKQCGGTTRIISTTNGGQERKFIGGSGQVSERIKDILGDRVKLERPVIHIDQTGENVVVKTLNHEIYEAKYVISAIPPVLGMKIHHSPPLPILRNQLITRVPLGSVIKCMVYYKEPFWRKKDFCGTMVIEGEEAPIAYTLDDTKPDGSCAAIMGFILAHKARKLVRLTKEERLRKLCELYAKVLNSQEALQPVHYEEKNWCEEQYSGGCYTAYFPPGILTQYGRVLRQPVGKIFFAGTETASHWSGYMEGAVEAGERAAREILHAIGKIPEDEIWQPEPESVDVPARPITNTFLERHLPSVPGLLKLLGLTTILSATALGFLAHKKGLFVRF
# In short: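 MAO B source was rat liver mitochondria, obtained by 1:10 homogenization in 0.01 M phosphate pH 7.4 with 0.25 M sucrose, then centrifugation at 1000g and 10,000g (20 min each). Mitochondria were preincubated with inhibitor (6 concentrations) for 30 min at 30 °C. Saturating 2-phenyl[1-14C]ethylamine was then added and activity measured radiochemically.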
# [3] = Acute toxicity in ip dosed Swiss mouse assessed as appearance of tonic-clonic convulsion followed by respiratory block measured after 15 to 20 mins; format: organism-based; settings: in vivo
# [4] = molecular target: T3, Diamine oxidase [copper-containing] (Sus scrofa, UniProt Q9TRC7); experiment: Inhibition of porcine kidney DAO using [1,4-14C]-putrescine as substrate preincubated for 30 mins followed by substrate addition
# T3 sequence (Q9TRC7 whole entry): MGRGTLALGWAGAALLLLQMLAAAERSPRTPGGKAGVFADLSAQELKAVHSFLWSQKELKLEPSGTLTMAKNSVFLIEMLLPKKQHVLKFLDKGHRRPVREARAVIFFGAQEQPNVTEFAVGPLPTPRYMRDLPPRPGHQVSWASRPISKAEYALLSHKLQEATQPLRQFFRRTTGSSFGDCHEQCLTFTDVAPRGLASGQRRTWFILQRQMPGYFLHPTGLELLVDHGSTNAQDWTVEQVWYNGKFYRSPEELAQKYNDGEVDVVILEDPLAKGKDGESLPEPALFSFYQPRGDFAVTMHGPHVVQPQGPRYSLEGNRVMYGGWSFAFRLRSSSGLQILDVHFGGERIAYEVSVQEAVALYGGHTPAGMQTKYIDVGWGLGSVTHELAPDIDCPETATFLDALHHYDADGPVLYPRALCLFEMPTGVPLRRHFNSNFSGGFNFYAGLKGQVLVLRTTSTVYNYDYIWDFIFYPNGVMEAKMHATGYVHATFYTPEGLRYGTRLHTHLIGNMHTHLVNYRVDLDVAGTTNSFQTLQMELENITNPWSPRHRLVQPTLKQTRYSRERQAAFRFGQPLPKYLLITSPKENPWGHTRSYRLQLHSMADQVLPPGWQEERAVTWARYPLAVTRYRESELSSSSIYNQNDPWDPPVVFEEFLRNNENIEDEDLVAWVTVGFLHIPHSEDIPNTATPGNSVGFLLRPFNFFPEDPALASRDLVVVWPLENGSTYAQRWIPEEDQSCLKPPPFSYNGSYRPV
# In short: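 Porcine kidney diamine oxidase was preincubated with inhibitor at 6 concentrations for 30 min at 30 °C. Saturating [1,4-14C]putrescine was then added and activity was determined radiochemically. In some cases H2O2 production was measured by the 4-aminoantipyrine method.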
# [5] = organism: Sus scrofa; experiment: Mixed-type inhibition of porcine serum BAO using [7-14C]-benzylamine as substrate by Lineweaver-Burk plot analysis
# [6] = organism: Sus scrofa; experiment: Reversible inhibition of porcine serum BAO using [7-14C]-benzylamine as substrate assessed as residual activity at 4 times IC50 preincubated for 5 mins followed by 10 fold dilution relative to control
# In short: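 Solutions were diluted 1:10 and 1:100, and portions were dialyzed against water at 4 °C for 24 h. Activity was read with saturating [7-14C]benzylamine; the reaction was stopped with 3 N HCl and labeled benzaldehyde extracted into ethyl acetate and counted.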
# [7] = Inhibition of porcine serum BAO using [7-14C]-benzylamine as substrate preincubated for 30 mins followed by substrate addition; design: species or system Sus scrofa
# In short: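 Porcine serum benzylamine oxidase was preincubated with inhibitor at 6 concentrations for 30 min at 30 °C. [7-14C]Benzylamine was then added at a saturating level and radiochemical activity was measured. In some cases H2O2 formation was followed by the 4-aminoantipyrine method.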
# [8] = organism: Sus scrofa; experiment: Non-competitive inhibition of porcine serum BAO using [7-14C]-benzylamine as substrate by Lineweaver-Burk plot analysis
# [9] = Oral bioavailability in rat; format: ADME, organism-based; settings: in vivo
# [10] = Half life in rat; format: ADME, organism-based; settings: in vivo
bioavailability [9] [%],half-life [10] [h],Compound,IC50 [1] [µM],IC50 [2] [µM],LD50 [3] [mg/kg],IC50 [4] [µM],inhibition mode (qualitative) [5],Activity [6] [%],IC50 [7] [µM],inhibition [8]
–,–,CCOc1cccc(OCC)c1CN.Cl,> 1000,> 1000,74,> 1000,Active,50,0.18,–
–,–,Cl.NCc1c(OCCO)cccc1OCCO,> 1000,> 1000,> 1000,> 1000,Active,50,2.6,–
–,–,Cl.NCc1c(OCCCO)cccc1OCCCO,> 1000,> 1000,690,> 1000,Active,50,0.55,–
–,–,Cl.NCc1c(OCCCCO)cccc1OCCCCO,> 1000,> 1000,540,> 1000,Active,50,0.066,–
–,–,CCOc1ccccc1CN,> 1000,> 1000,–,> 1000,–,–,> 1000,–
–,–,NCc1c(O)cccc1O,> 1000,> 1000,–,> 1000,–,–,> 1000,–
–,–,CC(C)Oc1cccc(OC(C)C)c1CN,> 1000,> 1000,–,> 1000,–,–,> 1000,–
–,–,CCCCOc1cccc(OCCCC)c1CN.Cl,> 1000,> 1000,25,> 1000,–,50,0.14,Active
–,–,CCCOc1cccc(OCCC)c1CN.Cl,> 1000,> 1000,37,> 1000,Active,50,–,–
51.5,2,CCOc1cncc(OCC)c1CN,–,–,–,–,–,–,–,–
–,–,NCc1ccccc1CO,> 1000,> 1000,–,> 1000,–,–,> 1000,–
–,–,COCc1cccc(COC)c1CN.Cl,> 1000,> 1000,240,> 1000,Active,> 80,> 1000,–
–,–,CCCc1cccc(CCC)c1CN.Cl,> 1000,> 1000,55,> 1000,Active,> 80,15,–
–,–,CCc1cccc(CC)c1CN.Cl,> 1000,> 1000,92,> 1000,Active,> 80,–,–
–,–,COc1cccc(OC)c1CN.Cl,> 1000,190,120,> 1000,Active,> 80,120,–
–,–,NCc1ccccc1O,> 1000,> 1000,–,> 1000,–,–,> 1000,–
–,–,CCCCc1cccc(CCCC)c1CN.Cl,> 1000,> 1000,54,> 1000,Active,> 80,14,–
–,–,CCOCc1cccc(COCC)c1CN,> 1000,> 1000,–,> 1000,–,–,> 1000,–
